One data set deals with Bacillus subtilis. Kind of data set: Antibacterial activity against Bacillus subtilis MTCC 441 after 24 hrs by tube dilution method. In kind it is functional. As to conditions: MTCC 441, 24 h. The gist of the method:
(§1)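 Tube dilution in Mueller-Hinton broth at pH 7.4. Two-fold serial dilutions from 1000 to 0.97 in 10% DMSO, with a DMSO-only inoculated control. Inoculum matched visually to a McFarland standard of about 1.5 × 10⁸ cells/mL. Incubation at 37 ± 1 °C for 24 h. MIC is the lowest concentration giving no growth; duplicate determinations, averaged.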

Data set [1] relates to Rattus norvegicus. Kind of data set: Antiinflammatory activity in rat assessed as inhibition of carrageenan-induced paw edema at 10 mg/kg, po administered 30 mins prior to carrageenan-challenge after 3 hrs relative to vehicle-treated control. In kind it is functional. The gist of the method: (§2)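 Rats of 150–200 g, six per group. Oral dosing at 10 mg/kg as a suspension; controls receive 1% carboxymethylcellulose. After 30 min, 0.1 mL of 1% w/v carrageenan is injected into the left hind paw. Paw volume is measured by mercury displacement. Inhibition = (1 − Vt/Vc) × 100 from edema volumes; mean ± SEM.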

The test system of data set [2] is Rattus norvegicus. Kind of data set: Antiinflammatory activity in rat assessed as inhibition of carrageenan-induced paw edema at 10 mg/kg, po administered 30 mins prior to carrageenan-challenge after 4 hrs relative to vehicle-treated control. The class given is functional. The gist of the method: as §2
A general note: In the carrageenan paw model, swelling and tenderness develop within hours.

A further data set concerns Staphylococcus aureus. Put plainly: Antibacterial activity against Staphylococcus aureus MTCC 3160 after 24 hrs by tube dilution method. The class given is functional. As to conditions: MTCC 3160, 24 h. The gist of the method: as §1
Another data set concerns Mus musculus. Put plainly: Analgesic activity in mouse assessed as inhibition of acetic-acid induced writhing at 10 mg/kg administered 15 mins prior to acetic acid-challenge measured for 15 mins relative to vehicle-treated control. In kind it is functional. A digest of the protocol:
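Mice, at least six per group. Test compounds given at 10 mg/kg; acetic acid solution given 15 min later. Writhing is scored as abdominal contractions, trunk twists and hind-limb extensions. Percent inhibition of pain = (1 − Vt/Vc) × 100, where Vt and Vc are mean writhing counts in the treated and control groups.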
(In general: Writhing tests count abdominal constrictions after an irritant is injected.)

For a further data set, the system named is Candida albicans. Kind of data set: Antifungal activity against Candida albicans MTCC 183 after 48 hrs by tube dilution method. In kind it is functional. As to conditions: MTCC 183, 48 h. A digest of the protocol: (§3)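 Tube dilution in Sabouraud dextrose broth at pH 7.4. Two-fold serial dilutions from 1000 to 0.97 in 10% DMSO, with a solvent control. Inoculum matched visually to a McFarland standard of about 1.5 × 10⁸ cells/mL. Incubation at 25 ± 1 °C for 48 h. MIC is the tube showing no fungal growth; duplicate determinations, averaged.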

Data set [3] relates to Rattus norvegicus. Put plainly: Antiinflammatory activity in rat assessed as inhibition of carrageenan-induced paw edema at 10 mg/kg, po administered 30 mins prior to carrageenan-challenge after 2 hrs relative to vehicle-treated control. The class given is functional. The gist of the method: as §2
A further data set concerns Escherichia coli. Kind of data set: Antibacterial activity against Escherichia coli MTCC 4351 after 24 hrs by tube dilution method. As to conditions: MTCC 4351, 24 h. The class given is functional. A digest of the protocol:
as §1

The next data set has as its system Aspergillus niger. Kind of data set: Antifungal activity against Aspergillus niger MTCC 282 after 48 hrs by tube dilution method. The class given is functional. As to conditions: MTCC 282, 48 h. A digest of the protocol: as §3
Data set [4] has as its system Rattus norvegicus. Put plainly: Antiinflammatory activity in rat assessed as inhibition of carrageenan-induced paw edema at 10 mg/kg, po administered 30 mins prior to carrageenan-challenge after 1 hr relative to vehicle-treated control. In kind it is functional. The gist of the method:
as §2

The next data set relates to Pseudomonas aeruginosa. Kind of data set: Antibacterial activity against Pseudomonas aeruginosa MTCC 424 after 24 hrs by tube dilution method. In kind it is functional. As to conditions: MTCC 424, 24 h. A digest of the protocol:
as §1

Data set [5] concerns Rattus norvegicus. Kind of data set: Ulcerogenic activity in Wistar albino rat assessed as ulcer index at 10 mg/kg, ip administered QD for 3 days. The class given is toxicity, organism-based. On the set-up: dose 10 mg/kg, route intraperitoneal. As to conditions: in vivo, 72 h. The gist of the method:
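Wistar rats of either sex, 150–200 g, six per group. Given 10 mg/kg ip once daily for 3 days; controls receive 10% v/v Tween 80. Fasted 36 h, then pylorus ligated on day 4. Killed 4 h after ligation; stomach opened along the greater curvature and ulcer index scored; mean ± SEM.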

Values after ≈ are worked out from the molar mass of the structure shown.

For the compound `O=C1N=C(C2C(=O)c3ccccc3C2=O)CC(c2ccco2)N1` (configuration not stated), the MIC in the data set on Bacillus subtilis was 31.2 µg/mL (≈ 101 µM); against Staphylococcus aureus it was 62.5 µg/mL (≈ 203 µM); in the data set with Candida albicans, 62.5 µg/mL (≈ 203 µM); with Escherichia coli, 31.2 µg/mL (≈ 101 µM); in the data set on Aspergillus niger it was 62.5 µg/mL (≈ 203 µM); with Pseudomonas aeruginosa, 500 µg/mL (≈ 1620 µM). Besides, the inhibition in vivo at 10 mg/kg in the data set with Rattus norvegicus [1] was found to be 20%; with Rattus norvegicus [2], 7%; in the data set on Mus musculus, 25%; in the data set with Rattus norvegicus [3] it was 25%; in the data set with Rattus norvegicus [4], 18%.
Take `O=C1N=C(C2C(=O)c3ccccc3C2=O)CC(/C=C/c2ccccc2)N1` (configuration not stated): the MIC against Bacillus subtilis was 125 µg/mL (≈ 363 µM); in the data set on Staphylococcus aureus, 62.5 µg/mL (≈ 181 µM); against Candida albicans, 250 µg/mL (≈ 726 µM); with Escherichia coli, 125 µg/mL (≈ 363 µM); in the data set with Aspergillus niger, 250 µg/mL (≈ 726 µM); against Pseudomonas aeruginosa, 250 µg/mL (≈ 726 µM). Further, the inhibition in vivo at 10 mg/kg with Rattus norvegicus [1] was found to be 18%; in the data set on Rattus norvegicus [2] it was 16%; in the data set on Mus musculus it was 16%; in the data set with Rattus norvegicus [3], 32%; in the data set on Rattus norvegicus [4], 17%.
On to `O=C1N=C(C2C(=O)c3ccccc3C2=O)CC(c2ccccc2O)N1` (configuration not stated), for which the MIC turned out to be 250 µg/mL (≈ 748 µM) in the data set on Bacillus subtilis; 125 µg/mL (≈ 374 µM) in the data set on Staphylococcus aureus; 250 µg/mL (≈ 748 µM) against Candida albicans; 500 µg/mL (≈ 1500 µM) with Escherichia coli; 500 µg/mL (≈ 1500 µM) in the data set with Aspergillus niger; 125 µg/mL (≈ 374 µM) in the data set with Pseudomonas aeruginosa. The inhibition in vivo at 10 mg/kg came out at 19% in the data set on Rattus norvegicus [1]; 16% with Rattus norvegicus [2]; 37% in the data set with Mus musculus; 22% with Rattus norvegicus [3]; 24% in the data set on Rattus norvegicus [4].
Turning to `O=C1N=C(C2C(=O)c3ccccc3C2=O)CC(c2c[nH]c3ccccc23)N1` (configuration not stated), the MIC with Bacillus subtilis was determined as 250 µg/mL (≈ 700 µM); with Staphylococcus aureus, 250 µg/mL (≈ 700 µM); against Candida albicans, 500 µg/mL (≈ 1400 µM); with Escherichia coli, 250 µg/mL (≈ 700 µM); in the data set with Aspergillus niger it was 125 µg/mL (≈ 350 µM); in the data set on Pseudomonas aeruginosa it was 125 µg/mL (≈ 350 µM). For the same compound, the inhibition in vivo at 10 mg/kg with Rattus norvegicus [1] was 12%; in the data set on Rattus norvegicus [2], 12%; in the data set on Mus musculus, 21%; in the data set on Rattus norvegicus [3] it was 21%; in the data set on Rattus norvegicus [4] it was 19%.
Consider `COc1cc(C2CC(C3C(=O)c4ccccc4C3=O)=NC(=O)N2)ccc1O` (configuration not stated), for which the MIC against Bacillus subtilis is 250 µg/mL (≈ 686 µM); with Staphylococcus aureus it was 125 µg/mL (≈ 343 µM); in the data set on Candida albicans, 250 µg/mL (≈ 686 µM); against Escherichia coli it was 500 µg/mL (≈ 1370 µM); in the data set on Aspergillus niger it was 125 µg/mL (≈ 343 µM); in the data set on Pseudomonas aeruginosa it was 250 µg/mL (≈ 686 µM). The inhibition in vivo at 10 mg/kg in the data set with Rattus norvegicus [1] was 26%; in the data set with Rattus norvegicus [2] it was 11%; in the data set on Mus musculus, 28%; in the data set on Rattus norvegicus [3], 33%; in the data set with Rattus norvegicus [4], 20%.
With `CC1(C)S[C@@H]2[C@H](NC(=O)[C@H](N)c3ccccc3)C(=O)N2[C@H]1C(=O)O` [AMPICILLIN], the MIC with Bacillus subtilis, against Staphylococcus aureus, against Escherichia coli and against Pseudomonas aeruginosa was 3.9 µg/mL (≈ 11.2 µM) each time.
As for `OC(Cn1cncn1)(Cn1cncn1)c1ccc(F)cc1F` [FLUCONAZOLE], the MIC against Candida albicans and against Aspergillus niger was 7.8 µg/mL (≈ 25.5 µM) throughout.
Consider `COc1ccc2c(c1)c(CC(=O)O)c(C)n2C(=O)c1ccc(Cl)cc1` [INDOMETHACIN], for which the inhibition in vivo at 10 mg/kg in the data set with Rattus norvegicus [1] turned out to be 39%; with Rattus norvegicus [2], 34%; with Mus musculus, 55%; with Rattus norvegicus [3] it was 48%; with Rattus norvegicus [4] it was 23%. The UI in the data set on Rattus norvegicus [5] came out at 1.7.

Usually MIC stands for the smallest concentration in the dilution series that meets the test's criterion for growth inhibition. A high value points to a need for much substance. As a reminder, the inhibition in vivo is the percentage by which the read-out fell short of the control.
